Reference: ChEMBL document CHEMBL1156932, “Structure based drug design: development of potent and selective factor IXa (FIXa) inhibitors” (J Med Chem, 2010)

Tests used:
[1] = target: Coagulation factor X (Homo sapiens, UniProt P00742); assay: Inhibition of factor 10a by amidolytic assay
How it was run: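 […] taken as the mean of at least three experiments. Variation between runs stated as under 10%.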

[2] = Selectivity ratio of Ki for uPA to Ki for human recombinant factor 9a
[3] = target: Coagulation factor IX (Homo sapiens, UniProt P00740); assay: Inhibition of human recombinant factor 9a by amidolytic assay
Chain of Coagulation factor IX (P00740 47-191 limits assumed): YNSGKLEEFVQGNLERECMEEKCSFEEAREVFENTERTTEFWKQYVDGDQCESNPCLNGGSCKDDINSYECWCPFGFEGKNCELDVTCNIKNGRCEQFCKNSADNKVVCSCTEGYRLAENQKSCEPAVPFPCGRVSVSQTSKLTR
Chain of Coagulation factor IX (P00740 227-461 limits assumed): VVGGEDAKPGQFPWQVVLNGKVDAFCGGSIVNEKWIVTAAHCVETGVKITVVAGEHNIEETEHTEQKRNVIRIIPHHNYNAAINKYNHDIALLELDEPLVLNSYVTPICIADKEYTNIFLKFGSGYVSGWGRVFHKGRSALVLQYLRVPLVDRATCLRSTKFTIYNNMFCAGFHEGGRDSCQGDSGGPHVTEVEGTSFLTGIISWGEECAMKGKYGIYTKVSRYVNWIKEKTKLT

[4] = target: Urokinase-type plasminogen activator (Homo sapiens, UniProt P00749)
[5] = Selectivity ratio of Ki for factor 10a to Ki for human recombinant factor 9a
[6] = Protein binding in human plasma; assay type: ADME, cell-free; settings: read-out: PPB (converted)
[7] = test system: Plasma; assay: Anticoagulant potency in human plasma assessed as concentration required to double the […]; assay type: functional
How it was run: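 Citrated plasma from healthy volunteers, centrifuged at 2000g for 10 min and held on ice. Plasma incubated 1 min at 37 C, aPTT reagent (FSL) added, then 3 min at 37 C. Clotting started with 0.025 M CaCl2. Clot formation read at 660 nm on an automated coagulation analyzer.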

[8] = test system: Plasma; assay: Anticoagulant potency in human plasma assessed as concentration required to double the prothrombin time; assay type: functional
How it was run: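 Citrated plasma from healthy volunteers, centrifuged at 2000g for 10 min and held on ice. Plasma incubated 3 min at 37 C before addition of thromboplastin PT reagent (Thromborel S). Clot formation followed at 660 nm in an automated coagulation analyzer.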

[9] = test system: Plasma; assay: Anticoagulant potency in human plasma assessed as concentration required to double the thrombin time; assay type: functional
How it was run: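 Plasma from citrated blood of healthy volunteers, centrifuged at 2000g for 10 min and kept on ice. Plasma incubated 2 min at 37 C, then thrombin reagent added. Clotting time monitored at 660 nm on an automated analyzer.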

Chain of Coagulation factor X (P00742 41-179 limits assumed): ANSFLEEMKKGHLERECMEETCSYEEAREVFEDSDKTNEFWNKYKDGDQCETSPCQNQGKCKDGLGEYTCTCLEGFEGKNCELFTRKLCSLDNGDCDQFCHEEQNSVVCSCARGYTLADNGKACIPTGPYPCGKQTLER
Chain of Coagulation factor X (P00742 235-488 limits assumed): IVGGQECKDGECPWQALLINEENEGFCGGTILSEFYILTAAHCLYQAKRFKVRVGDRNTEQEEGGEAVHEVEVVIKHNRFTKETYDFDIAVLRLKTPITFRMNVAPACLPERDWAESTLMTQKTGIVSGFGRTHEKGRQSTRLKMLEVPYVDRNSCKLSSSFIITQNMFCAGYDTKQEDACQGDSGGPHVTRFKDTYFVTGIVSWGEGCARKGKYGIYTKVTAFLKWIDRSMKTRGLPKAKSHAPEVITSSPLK

Structure (SMILES)	Ki [1] [nM]	Ratio Ki [2]	Ki [3] [nM]	Ki [4] [nM]	Ratio Ki [5]	fraction unbound [6]	Activity [7] [µM]	Activity [8] [µM]	Activity [9] [µM]
N=C(N)c1cc2c(OC(COC(=O)Nc3ccccc3F)c3ccccc3)cccc2s1 (centres undefined)	550	62	5	331	110				
CN(C)Cc1ccccc1NC(=O)OCC(Oc1cc(F)cc2sc(C(=N)N)cc12)c1ccccc1 (centres undefined)	1360	117	8.1	940	169				
CNCc1ccccc1NC(=O)OCC(Oc1cccc2sc(C(=N)N)cc12)c1ccccc1 (centres undefined)	1150	103	3	308	383				
COC(=O)Cn1nc(C)c(NC(=O)OCC(Oc2cccc3sc(C(=N)N)cc23)c2ccccc2)c1C (centres undefined)	1300	5	11	59	118				
Cc1nn(C)c(CNC(C)C)c1NC(=O)OCC(Oc1cccc2sc(C(=N)N)cc12)c1ccccc1 (centres undefined)	1630	50	3	151	542	0.04	5.9	29	25
Cc1n[nH]c(C)c1NC(=O)OCC(Oc1cccc2sc(C(=N)N)cc12)c1ccccc1 (centres undefined)	2840	7	8	58	360	0.05	11.7	63	>80
COc1cccc(NC(=O)C(Oc2cccc3sc(C(=N)N)cc23)c2ccccc2)c1 (centres undefined)	290		130	170					
COC(=O)CCNC(=O)C(Oc1cccc2sc(C(=N)N)cc12)c1ccccc1 (centres undefined)			8400						
N=C(N)c1cc2c(OC(CO)c3ccccc3)cccc2s1 (centres undefined)	1740		270						
CNCc1c(NC(=O)OCC(Oc2cccc3sc(C(=N)N)cc23)c2ccccc2)c(C)nn1C (centres undefined)	2380	31	5	156	475	0.05	7.7	42	56
CN(C)CCNC(=O)C(Oc1cccc2sc(C(=N)N)cc12)c1ccccc1 (centres undefined)	3400		1000	2130					
N=C(N)c1cc2c(OC(COC(=O)Nc3ccccc3CN)c3ccccc3)cccc2s1 (centres undefined)	825	74	4	297	206				
COc1ccccc1NC(=O)C(Oc1cccc2sc(C(=N)N)cc12)c1ccccc1 (centres undefined)	70		140	120					
N=C(N)c1cc2c(O[C@@H](c3ccccc3)c3nc(-c4ccccc4)no3)cccc2s1	3970		270	650					
N=C(N)c1cc2c(OC(COC(=O)Nc3c(F)cccc3F)c3ccccc3)cccc2s1 (centres undefined)	1300	34	7	249	186				
Cc1noc(C)c1NC(=O)OCC(Oc1cccc2sc(C(=N)N)cc12)c1ccccc1 (centres undefined)	2250	12	12	142	210				
CCNC(=O)OCC(Oc1cccc2sc(C(=N)N)cc12)c1ccccc1 (centres undefined)	360		28	150					
CCOC(=O)c1nccn1-c1ccc(NC(=O)C(Oc2cccc3sc(C(=N)N)cc23)c2ccccc2)cc1 (centres undefined)	2.6		420	190					
N=C(N)c1cc2c(OC(COC(=O)Nc3ccccc3CN3CCNCC3)c3ccccc3)cccc2s1 (centres undefined)	354	278	3	833	118	0.05	5	17	20
N=C(N)c1cc2c(OC(COC(=O)Nc3ccccc3CN)c3ccccc3)cc(F)cc2s1 (centres undefined)	2110	190	4.4	828	486				
CN1CCN(Cc2ccc(NC(=O)OCC(Oc3cccc4sc(C(=N)N)cc34)c3ccccc3)cc2)CC1 (centres undefined)	1560	20	10	201	156				
Cc1ccccc1NC(=O)OCC(Oc1cccc2sc(C(=N)N)cc12)c1ccccc1 (centres undefined)	1180	36	8	308	148				
CNCc1cc(NC(=O)OCC(Oc2cccc3sc(C(=N)N)cc23)c2ccccc2)n(C)n1 (centres undefined)	1270	50	5	251	254				
CC(=O)NCC(Oc1cccc2sc(C(=N)N)cc12)c1ccccc1 (centres undefined)	1300		340	220					

Structure (SMILES)	Ki [1] [nM]	Ratio Ki [2]	Ki [3] [nM]	Ki [4] [nM]	Ratio Ki [5]	fraction unbound [6]	Activity [7] [µM]	Activity [8] [µM]	Activity [9] [µM]
CN(C)CCOc1ccc(NC(=O)OCC(Oc2cccc3sc(C(=N)N)cc23)c2ccccc2)cc1 (centres undefined)	872	50	4	201	218				
N=C(N)c1cc2c(OC(CNC(=O)Nc3ccccc3)c3ccccc3)cccc2s1 (centres undefined)	960		29	250					
N=C(N)c1cc2c(OC(CNC(=O)Oc3ccccc3)c3ccccc3)cccc2s1 (centres undefined)	560		50	85					
COC(=O)C(C)Oc1cccc2sc(C(=N)N)cc12 (centres undefined)	> 100000		5150	2270					
COc1ccc(NC(=O)OC[C@@H](Oc2cccc3sc(C(=N)N)cc23)c2ccccc2)cc1	3770	47	35	1630	108				
COc1ccc(NC(=O)OC[C@H](Oc2cccc3sc(C(=N)N)cc23)c2ccccc2)cc1	600	30	3	89	200				
N=C(N)c1cc2c(OC(C(=O)Nc3ccccc3)c3ccccc3)cccc2s1 (centres undefined)	150		170	140					
N=C(N)c1cc2c(OC(C(=O)Nc3ccc(C(=O)N4CCCC4)cc3)c3ccccc3)cccc2s1 (centres undefined)	0.5		290	130					
COCc1cc(NC(=O)OCC(Oc2cccc3sc(C(=N)N)cc23)c2ccccc2)n(C)n1 (centres undefined)	1560	12	9	109	173				
N=C(N)c1cc2c(OC(CNCc3ccccc3)c3ccccc3)cccc2s1 (centres undefined)	250		100	310					
N=C(N)c1cc2c(OC(COC(=O)NCc3ccccc3)c3ccccc3)cccc2s1 (centres undefined)	830		61	510					
N=C(N)c1cc2c(OC(C(=O)NCc3ccccc3)c3ccccc3)cccc2s1 (centres undefined)	950		390	510					
CN(C)C(=O)c1ccc(NC(=O)C(Oc2cccc3sc(C(=N)N)cc23)c2ccccc2)cc1 (centres undefined)	0.6		370	160					
N=C(N)c1cc2c(OC(COC(=O)Nc3cccc(F)c3)c3ccccc3)cccc2s1 (centres undefined)	1300	37	25	935	52				
CC(C)CNCc1ccccc1NC(=O)OCC(Oc1cccc2sc(C(=N)N)cc12)c1ccccc1 (centres undefined)	583	367	2	733	292				
N=C(N)c1cc2c(OC(COC(=O)Nc3ccc(F)cc3F)c3ccccc3)cccc2s1 (centres undefined)	1480	82	7	575	212				
COc1ccc(NC(=O)C(Oc2cccc3sc(C(=N)N)cc23)c2ccccc2)cc1 (centres undefined)	52		140	140					
N=C(N)c1cc2c(OC(CN)c3ccccc3)cccc2s1 (centres undefined)	4450		160	270					
N=C(N)c1cc2c(OC(COC(=O)Nc3ccccc3)c3ccccc3)cc(F)cc2s1 (centres undefined)	1590	137	15.5	2110	102				
COC(=O)C(Oc1cccc2sc(C(=N)N)cc12)c1ccccc1 (centres undefined)	13800		500	500					
CNC(=O)OCC(Oc1cccc2sc(C(=N)N)cc12)c1ccccc1 (centres undefined)	700		97	210					
N=C(N)c1cc2c(OC(COC(=O)Nc3ccccc3)c3ccccc3)cccc2s1 (centres undefined)	1810	44	10	440	181				
COc1ccc(NC(=O)OCC(Oc2cccc3sc(C(=N)N)cc23)c2ccccc2)cc1 (centres undefined)	800	45	5	226	160				
CN(C)Cc1ccccc1NC(=O)OCC(Oc1cccc2sc(C(=N)N)cc12)c1ccccc1 (centres undefined)	828	76	8	609	104				
